From ChEMBL document CHEMBL1926571, “Design, synthesis and the effect of 1,2,3-triazole sialylmimetic neoglycoconjugates on Trypanosoma cruzi and its cell surface trans-sialidase” (Bioorg Med Chem, 2012)

Assays:
[1] = (§1) Inhibition of Trypanosoma cruzi trans-Sialidase
Trypanosoma cruzi [2] = experiment: as §1; conditions: concentration not given here
Trypanosoma cruzi [3] = experiment: Antitrypanosomal activity against Trypanosoma cruzi […] infected in monkey LLC-MK2 cells after 4 days by beta-galactosidase reporter gene assay; format: functional, organism-based; conditions: LLC-MK2, 96 h
How it was run: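 LLC-MK2 cells in phenol-red-free RPMI with 10% FBS, 2×10^3/well, grown 24 h, then infected with 1×10^4 trypomastigotes of T. cruzi Tulahuen expressing E. coli β-galactosidase; compounds added 24 h later (0.5 mM–3.5 µM) for 4 days. Lysed with PBS/0.5% Triton X-100 containing 100 µM CPRG, 4 h at 37 °C, A570. Concentration giving 50% trypanocidal activity reported as IC50.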

Trypanosoma cruzi [4] = experiment: Inhibition of Trypanosoma cruzi N-terminus His-tagged trans-Sialidase using MuNANA as substrate at 0.5 mM after 10 mins by fluorometric analysis
How it was run: (§2)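 Recombinant His-tagged 70 kDa enzyme truncated of C-terminal repeats, retaining catalytic N-terminal domain. Triplicate wells: pH 7.4 phosphate buffer, enzyme and inhibitor (added as 4.0 or 2.0 mM solution, 1.0 or 0.5 mM final) preincubated 10 min at 26 °C; MuNANA added at 0.1 mM final. Released methylumbelliferone fluorescence (ex 360/em 460 nm) read after 10 min; percent inhibition.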

[5] = Cytotoxicity against C57BL/6 mouse spleen cells assessed as cell death at 0.5 mM after 24 hrs by propidium iodide staining-based flow cytometric analysis; conditions: 500 µM
How it was run: (§3)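 Spleen cells from C57BL/6 mice, red cells lysed 5 min (Tris-HCl pH 7.5/ammonium chloride), in RPMI 1640 with 10% FBS at 5×10^5 cells/well, exposed to a range of compound concentrations for 24 h at 37 °C. Tween 20 at 0.5% as death control. Stained with 10 µg/mL propidium iodide, read by flow cytometry.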

Trypanosoma cruzi [6] = experiment: Inhibition of Trypanosoma cruzi N-terminus His-tagged trans-Sialidase using MuNANA as substrate at 1 mM after 10 mins by fluorometric analysis; how it was run: as §2
[7] = Cytotoxicity against C57BL/6 mouse spleen cells assessed as cell death at 250 to 780 uM mM after 24 hrs by propidium iodide staining-based flow cytometric analysis; conditions: 7.8 µM, in the assay text read “250 to 7.8 uM” for “250 to 780 uM mM”; how it was run: as §3
[8] = Binding affinity to Trypanosoma cruzi trans-Sialidase by surface plasmon resonance assay
[9] = Cytotoxicity against C57BL/6 mouse spleen cells assessed as cell death at 500 to 780 uM mM after 24 hrs by propidium iodide staining-based flow cytometric analysis; conditions: 7.8 µM, in the assay text read “500 to 7.8 uM” for “500 to 780 uM”; how it was run: as §3

SMILES | IC50 [1] [µM] | IC50 (Trypanosoma cruzi [3]) [µM] | inhibition (Trypanosoma cruzi [4]) [%] | inhibition (Trypanosoma cruzi [6]) [%] | other results
Cc1ccc(S(=O)(=O)Nc2ccc(C(=O)/C=C/c3ccc(O)c(O)c3)cc2)cc1 | 0.9 | – | – | – | –
CCCCCCCCO[C@@H]1O[C@H](COC)[C@H](O)[C@H](O)[C@H]1O | – | – | – | – | inhibition (Trypanosoma cruzi [2]): 75%
O=C(Cn1ccnc1[N+](=O)[O-])NCc1ccccc1 [BENZNIDAZOLE] | – | 125 | – | – | –
Cc1ccc(S(=O)(=O)Nc2cccc(C(=O)/C=C/c3ccc(O)c(O)c3)c2)cc1 | 2.5 | – | – | – | –
Cc1ccc(S(=O)(=O)N2c3ccccc3C(=O)C3=Cc4cc(O)c(O)c5c(O)c(O)cc(c45)C32)cc1 (centres undefined) | 0.6 | – | – | – | –
O=c1c(O)c(-c2cc(O)c(O)c(O)c2)oc2cc(O)cc(O)c12 [MYRICETIN] | 0.58 | – | – | – | –
CC(=O)N[C@H]1[C@H]([C@H](O)[C@H](O)CO)O[C@@](CCCc2ccccc2)(C(=O)O)C[C@@H]1O | – | – | – | – | Kd [8]: 160 µM
CCCCCCCCO[C@@H]1O[C@H](CO)[C@H](O)[C@H](O)[C@H]1O | – | – | – | – | inhibition (Trypanosoma cruzi [2]): 84%
CC(=O)N[C@H]1[C@H]([C@H](O)[C@H](O)CO)O[C@@](OCc2cn([C@@H]3[C@@H](O)[C@@H](O)O[C@H](CO)[C@H]3O)nn2)(C(=O)O)C[C@@H]1O | – | 726 | 1.5 | 67 | Activity [9]: Non-toxic
CC(=O)N[C@H]1[C@H]([C@H](O)[C@H](O)CO)O[C@@](OCc2cn([C@H]3[C@@H](O)[C@H](O)O[C@H](CO)[C@@H]3O)nn2)(C(=O)O)C[C@@H]1O | – | > 2000 | 1.5 | 69 | Activity [9]: Non-toxic

Further lines, with some results ahead:

IC50 [1] [µM] | IC50 (Trypanosoma cruzi [3]) [µM] | inhibition (Trypanosoma cruzi [4]) [%] | inhibition (Trypanosoma cruzi [6]) [%] | SMILES | other results
– | 369 | 1.5 | 5 | CO[C@H]1O[C@H](CO)[C@H](O)[C@H](OCc2cn(C(C(=O)O)C(C)O)nn2)[C@H]1O (some centres undefined) | Activity [5]: > 80%
– | 260 | 30 | 91 | CC(=O)N[C@H]1[C@H]([C@H](O)[C@H](O)CO)O[C@@](OCc2cn(C[C@H]3O[C@H](O)[C@H](O)[C@@H](O)[C@H]3O)nn2)(C(=O)O)C[C@@H]1O | Activity [5]: 55%; Activity [7]: Non-toxic
– | 475 | 1.5 | 88 | CC(=O)N[C@H]1[C@H]([C@H](O)[C@H](O)CO)O[C@@](OCc2cn([C@@H]3O[C@H](CO)[C@H](O)[C@H](O)[C@H]3O)nn2)(C(=O)O)C[C@@H]1O | Activity [5]: > 80%
